Results as given in ChEMBL document CHEMBL3875153, “Design and synthesis of isatin/triazole conjugates that induce apoptosis and inhibit migration of MGC-803 cells” (Eur J Med Chem, 2016).

How the values were obtained:
[1] = Cytotoxicity against human GES-1 cells assessed as growth inhibition after 72 hrs by CCK8 assay; format: toxicity, cell-based, GES1; details: for IC50 at 72 h: human, GES-1 cells
Outline: (§1)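 Exponentially growing cells were trypsinized and seeded at 2 × 10^4 cells/mL (100 µL/well). After 24 h, medium was replaced with compound at 0.5–256 µM (twofold steps). Plates were incubated 72 h at 37 °C, 5% CO2, then with CCK-8 for 4 h. A450 was read. Three independent runs; IC50 given as mean and SD.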

[2] = Cytotoxicity against human HL-7702 cells assessed as growth inhibition after 72 hrs by CCK8 assay; format: toxicity, cell-based, L02; details: for IC50 at 72 h: human, HL-7702 cells; outline: as §1
[3] = Cytotoxicity against human SW780 cells assessed as growth inhibition after 72 hrs by CCK8 assay; format: functional, cell-based; outline: as §1
[4] = Cytotoxicity against human MCF7 cells assessed as growth inhibition after 72 hrs by CCK8 assay; format: functional, cell-based; outline: as §1
[5] = Cytotoxicity against human TE1 cells assessed as growth inhibition after 72 hrs by CCK8 assay; format: functional, cell-based, TE-1; outline: as §1
[6] = Cytotoxicity against human MGC803 cells assessed as growth inhibition after 72 hrs by CCK8 assay; format: functional, cell-based, MGC-803; outline: as §1
[7] = Homo sapiens, SW780, 72 h, read-out: IC50
[8] = Homo sapiens, MCF7, 72 h, read-out: IC50
[9] = Homo sapiens, TE-1, 72 h, read-out: IC50
[10] = Homo sapiens, MGC-803, 72 h, read-out: IC50

Structure (SMILES) | IC50 at 72 h [1] [µM] | IC50 at 72 h [2] [µM] | IC50 [3, 7] [µM] | IC50 [4, 8] [µM] | IC50 [5, 9] [µM] | IC50 [6, 10] [µM] | IC50 ([1]; ges1) | IC50 ([2]; l02) | IC50 ([3]; sw780) | IC50 ([4]; mcf7) | IC50 ([5]; te-1) | IC50 ([6]; mgc-803)
O=C(Cn1cc(CN2C(=O)C(=O)c3c(Cl)ccc(Cl)c32)nn1)Nc1ccccc1 | 24.9 | 24.9 | 27 | 38.5 | 30.6 | 17.5 |  |  |  |  |  | 
O=C1C(=O)N(Cc2cn(CC(=O)N3CCCCC3)nn2)c2c(Cl)ccc(Cl)c21 | 50.7 | 39.3 | 29.7 | 34.6 | 40.6 | 18.7 |  |  |  |  |  | 
O=C1C(=O)N(Cc2cn(CC(=O)N3CCNCC3)nn2)c2c(Cl)ccc(Cl)c21 |  |  |  |  |  |  | Nd(Insoluble) | Nd(Insoluble) | Nd(Insoluble) | Nd(Insoluble) | Nd(Insoluble) | Nd(Insoluble)
